Experimental data published in PMC4618649 (Pharmacology Research & Perspectives, 2015).
Read-outs that look alike come from different tables or passages of the source. One block for each compound: values may come before it.

What was measured:
[1] = Substrate depletion in human liver microsomes; format: in vitro ADME; conditions: both, human, human liver microsomes
[2] = tested on: Human liver microsomes (HLMs); experiment: Substrate depletion in human liver microsomes; format: in vitro ADME; conditions: largest k calculated, used to approximate first-order conditions; HLMs 0.25 mg/mL
CYP2C8 (rCYP2C8) = target: T1, CYP2C8 (rCYP2C8) (Homo sapiens, UniProt P10632); experiment: Substrate depletion by human recombinant CYP2C8; format: in vitro ADME; conditions: human, recombinant CYP2C8 Supersomes (insect cell microsomes)
T1 sequence (P10632 1-490): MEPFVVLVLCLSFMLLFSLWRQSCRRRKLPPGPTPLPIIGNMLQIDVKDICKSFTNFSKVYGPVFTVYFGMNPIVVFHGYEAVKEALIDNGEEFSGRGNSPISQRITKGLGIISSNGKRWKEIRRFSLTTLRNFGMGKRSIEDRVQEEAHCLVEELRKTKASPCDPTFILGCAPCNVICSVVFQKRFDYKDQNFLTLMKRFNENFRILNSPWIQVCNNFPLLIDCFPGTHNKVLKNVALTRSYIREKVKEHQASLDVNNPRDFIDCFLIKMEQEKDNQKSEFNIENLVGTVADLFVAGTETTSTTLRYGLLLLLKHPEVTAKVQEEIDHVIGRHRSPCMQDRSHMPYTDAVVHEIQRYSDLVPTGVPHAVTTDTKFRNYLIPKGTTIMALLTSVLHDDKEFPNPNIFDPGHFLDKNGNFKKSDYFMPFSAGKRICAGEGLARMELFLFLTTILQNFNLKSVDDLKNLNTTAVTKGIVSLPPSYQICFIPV
Procedure, shortened: (§1)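 Human recombinant CYPs were insect-cell microsomes, with CYPb5 co-expressed if available, plus a no-CYP membrane control. Test compound (30 or 300 nmol/L) was incubated with matrix (0.25 mg/mL) and buffer. NADPH (1 mmol/L) started the reaction, and acetonitrile with internal standard stopped it after 5 or 30 min. CLint came from −kdep and the amount of rCYP, scaled to HLM by relative activity factor.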

rCYP2C8 = target: T2, rCYP2C8 (Homo sapiens, UniProt P10632); experiment: Substrate depletion by human recombinant CYP2C8; format: in vitro ADME; conditions: rCYP2C8
T2 sequence (P10632 1-490): T1 sequence (P10632 1-490)
Procedure, shortened: as §1

CYP3A (rCYP3A4) = CYP3A (rCYP3A4) (Homo sapiens, UniProt P08684); experiment: Substrate depletion by human recombinant CYP3A4; format: in vitro ADME
Procedure, shortened: as §1

[3] = format: in vivo, human; conditions: for % AUC(tlast–∞): geometric mean (range)
Procedure, shortened: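 Five healthy males received a single oral 100 mg dose containing ~100 μCi 14C-label, with blood sampled to 192 h. Plasma parent was measured by LC/MS/MS (range 1–1000 ng/mL). Total radioactivity was counted by liquid scintillation, directly in plasma and after combustion for whole blood. Parameters were derived noncompartmentally. Adverse events were recorded.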

[4] = Phase 1 disposition study: excretion and mass balance; format: in vivo, human
Procedure, shortened: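 Five healthy males received a single oral 100 mg dose containing ~100 μCi 14C-label. Urine and feces were collected to 216 h, and expired air at selected times to 48 h for 14CO2. Radioactivity was counted by liquid scintillation, either directly (urine, expired air) or after combustion (feces). Cumulative fraction of dose was summed over collection periods.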

[5] = Phase 1 disposition study: metabolite radioprofiling in plasma and feces; format: in vivo, human; conditions: for Percent dose mean excreted in feces: single oral 100 mg 14C-evacetrapib
Procedure, shortened: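 Samples came from five healthy males after a single oral 100 mg dose (~100 μCi 14C). Plasma, feces and urine were extracted, dried and reconstituted in DMSO/acetonitrile/10 mmol/L ammonium acetate (1:3:3). Metabolites were separated by HPLC, and fractions were counted to build radiochromatograms. Structures were identified by LC/MS and LC/MS/MS (ion trap, plus Orbitrap accurate mass) in positive ion mode.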

[6] = Phase 1 DDI study with ketoconazole in healthy subjects; format: in vivo, human; conditions: for Ratio of geometric LS means, AUC(0–∞), evacetrapib + ketoconazole versus evacetrapib (90% CI) / Ratio of geometric LS means, Cmax, evacetrapib + ketoconazole versus evacetrapib (90% CI): 100 mg evacetrapib, 400 mg ketoconazole daily; for CL/F: geometric mean (% CV)
Procedure, shortened: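 Twelve fasted healthy adults of both sexes (18–65 y, BMI 18–32 kg/m2) took part in a fixed-sequence study. Period 1 was a single oral 100 mg of test compound, sampled predose to 168 h. After a ≥14-day washout, Period 2 was ketoconazole 400 mg daily for 14 days with 100 mg test compound on Day 5, sampled for 240 h. Plasma LC/MS/MS range was 1–1000 ng/mL. Analysis was noncompartmental, with log ANOVA (treatment fixed, subject random) and 90% CIs; tmax was compared by Wilcoxon test. Adverse events were recorded.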

[7] = Phase 1 DDI study with gemfibrozil in healthy subjects; format: in vivo, human; conditions: for Ratio of geometric LS means, AUC(0–τ), evacetrapib + gemfibrozil versus evacetrapib (90% CI) / Ratio of geometric LS means, Cmax, evacetrapib + gemfibrozil versus evacetrapib (90% CI): 130 mg QD, 600 mg gemfibrozil BID
[8] = ref Mantlo and Escribano [2014]; Cannady 2013; cited from earlier work
[9] = ref Mantlo and Escribano [2014]; Cannady 2013; cited from earlier work; remark: listed apart in the source
[10] = patients with dyslipidemia, alone or with statins; ref Nicholls et al. [2011]; cited from earlier work
[11] = male, human, plasma, oral, 100 mg
[12] = both, human, plasma, oral, 100 mg
[13] = both, human, plasma, oral, 400 mg
[14] = both, human, plasma, oral, 130 mg

Sequence of CYP3A (rCYP3A4) (P08684 whole entry): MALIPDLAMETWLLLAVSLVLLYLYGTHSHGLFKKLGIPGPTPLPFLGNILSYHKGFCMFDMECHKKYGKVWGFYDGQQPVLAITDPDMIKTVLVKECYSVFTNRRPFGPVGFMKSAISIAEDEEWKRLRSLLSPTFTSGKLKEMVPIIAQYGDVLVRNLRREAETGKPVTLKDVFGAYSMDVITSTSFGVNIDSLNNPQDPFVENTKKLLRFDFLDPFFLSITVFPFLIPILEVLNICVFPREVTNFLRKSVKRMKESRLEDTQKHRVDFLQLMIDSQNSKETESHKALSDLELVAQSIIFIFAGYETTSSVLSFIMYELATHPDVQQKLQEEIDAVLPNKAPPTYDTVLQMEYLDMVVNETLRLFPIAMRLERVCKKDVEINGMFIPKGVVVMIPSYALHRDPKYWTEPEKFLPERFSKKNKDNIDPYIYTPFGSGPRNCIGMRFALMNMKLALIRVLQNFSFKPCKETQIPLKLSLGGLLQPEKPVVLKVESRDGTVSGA

microsomal CLint [1]: 138 µL/min/mg | substrate depletion rate constant k in HLMs [2]: 0.0345 min⁻¹ | microsomal CLint (CYP2C8 (rCYP2C8)): 19.9 µL/min/mg | CLint (rCYP2C8): 0.712 μL × min^−1 × pmol CYP^−1 | −kdep (rCYP2C8): 0.000707 s⁻¹ | microsomal CLint (CYP3A (rCYP3A4); human, recombinant CYP3A4 Supersomes (insect cell microsomes)): 186 µL/min/mg | CLint (CYP3A (rCYP3A4); rCYP3A4 representing CYP3A): 4.257 μL × min^−1 × pmol CYP^−1 | −kdep (CYP3A (rCYP3A4); rCYP3A4 representing CYP3A): 0.002608 s⁻¹ | Average (%) of total radioactivity attributed to evacetrapib ([3]; based on AUC(0–36), plasma): 66% | Average (%) of total radioactivity attributed to evacetrapib ([3]; based on AUC(0–∞), plasma): 52% | Average (%) of total radioactivity attributed to evacetrapib ([3]; based on Cmax, plasma): 82% | % AUC(tlast–∞) ([3]; blood total radioactivity, N = 4): 21 (18–24) ^2% | association of evacetrapib-related material with red blood cells ([3]; from blood-to-plasma radioactivity ratios and hematocrit): negligible | AUC(0-t) [3, 11]: 6250 ng·h/mL | Cmax [3, 11]: 777 ng/mL | Vd/F [3, 11]: 564 L | half-life [3, 11]: 32.3 h | AUC(0-inf) ([3]; male, human, plasma, po, 100 mg): 8250 ng·h/mL | CL/F ([3]; plasma evacetrapib, geometric mean (CV)): 12.1 (20) L/h | % AUC(tlast–∞) ([3]; plasma evacetrapib): 1 (0–4) % | % AUC(tlast–∞) ([3]; plasma total radioactivity): 19 (13–26) % | dose excreted in feces ([4]; mean (±SD), up to 216 h): 93.1 % of the dose | dose excreted in urine ([4]; mean (±SD), up to 216 h): 2.30 % of the dose | levels of radioactivity in expired air ([4]; samples up to 48 h): negligible | radioactive peaks in plasma ([5]; 24-h plasma samples, detected in only 3 subjects): only quantifiable radioactive peak | dose eliminated via CYP-mediated (oxidative) metabolism ([5]; from fecal metabolites): Approximately 70% | Dose eliminated in the select feces through 192 h postdose ([5]; percent dose mean): 89.86% | Percent dose mean excreted in feces [5]: 17 % of the dose | Percent dose mean excreted in feces ([5]; listed as Evacetrapib): 16.80 % of the dose | Ratio of geometric LS means, AUC(0–∞), evacetrapib + ketoconazole versus evacetrapib (90% CI) [6]: 2.37 | Ratio of geometric LS means, Cmax, evacetrapib + ketoconazole versus evacetrapib (90% CI) [6]: 1.94 | Ratio of geometric LS means, AUC(0–∞), evacetrapib + ketoconazole versus evacetrapib (90% CI) ([6]; listed as Evacetrapib): 2.37 (1.77, 3.18) | Ratio of geometric LS means, Cmax, evacetrapib + ketoconazole versus evacetrapib (90% CI) ([6]; listed as Evacetrapib): 1.94 (1.39, 2.72) | AUC(0-inf) [6, 12]: 5260 ng·h/mL | Cmax [6, 12]: 332 ng/mL | Tmax [6, 12]: 3 h | Vd/F [6, 12]: 861 L | Tmax [6, 13]: 3 h | Vd/F [6, 13]: 592 L | half-life [6, 13]: 63.2 h | CL/F ([6]; evacetrapib alone): 19.0 (51) L/h | CL/F ([6]; with 400 mg ketoconazole): 8.24 (57) L/h | difference in median tmax between treatments ([6]; with versus without ketoconazole): no difference | Ratio of geometric LS means, AUC(0–τ), evacetrapib + gemfibrozil versus evacetrapib (90% CI) [7]: 0.996 | Ratio of geometric LS means, Cmax, evacetrapib + gemfibrozil versus evacetrapib (90% CI) [7]: 1.02 | Ratio of geometric LS means, AUC(0–τ), evacetrapib + gemfibrozil versus evacetrapib (90% CI) ([7]; listed as Evacetrapib): 0.996 (0.922, 1.08) | Ratio of geometric LS means, Cmax, evacetrapib + gemfibrozil versus evacetrapib (90% CI) ([7]; listed as Evacetrapib): 1.02 (0.933, 1.11) | Tmax ([7]; both, human, plasma, oral): 3 h | AUC [7, 14]: 11300 ng·h/mL | Cmax [7, 14]: 1270 ng/mL | Tmax [7, 14]: 4 h | difference in median tmax between treatments ([7]; with versus without gemfibrozil): no significant difference
Structure (SMILES): Cc1cc(C)c2c(c1)[C@@H](N(Cc1cc(C(F)(F)F)cc(C(F)(F)F)c1)c1nnn(C)n1)CCCN2C[C@H]1CC[C@H](C(=O)O)CC1 [evacetrapib]
treatment-emergent adverse events (TEAEs) reported ([3]; reported by 2 of 5 subjects, single 100-mg dose): 5 | AEs related to evacetrapib as judged by the investigator ([3]; single 100-mg dose): Three | severity of all AEs ([3]; single 100-mg dose): mild | fraction of evacetrapib eliminated by CYPs ([5]; used in the static model): ~1 For determinations of fm, CYP3A4-mediated metabolism was considered to represent total CPY3A-mediated metabolism AUCi/AUC = 1/(1-fmCYP3A × fraction of evacetrapib eliminated by CYPs) where the fraction of evacetrapib eliminated by CYPs is approximately 0.7. | TEAEs considered mild ([6]; evacetrapib alone or in combination with ketoconazole): 16 | TEAEs reported ([6]; evacetrapib alone or in combination with ketoconazole, reported by 5 subjects): 18 | AEs considered to be related to the study drug ([7]; 5 of 24 subjects who received evacetrapib alone and/or with gemfibrozil): 10 | severity of all AEs ([7]; human, in vivo): mild | AEs reported ([7]; whole study, reported by 12 subjects): 28 | drug solubility [8]: poor | protein binding [9]: high | HDL-C levels [10]: increased | LDL-C levels [10]: decreased | changes in blood pressure, aldosterone, cortisol, or electrolytes [10]: without producing substantial changes

Structure (SMILES): CC(=O)N1CCN(c2ccc(OCC3COC(Cn4ccnc4)(c4ccc(Cl)cc4Cl)O3)cc2)CC1 (stereo not shown) [ketoconazole, reference compound]
TEAEs considered moderate ([6]; reported by subjects who received ketoconazole alone): 2
